How the values were obtained:
[1] = tested on: Kidney; test: Drug uptake in overnight fasted Sprague-Dawley rat kidney at 0.7 to 1.4 MBq, iv preincubated with POCA for 2 hrs before compound administration measured at 30 mins post treatment; type: ADME, organism-based; settings: in vivo, 0.5 h
Summary of the method: (§1)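 Female rats fasted overnight, under isoflurane (3.5% induction, 1.5% maintenance). 18F-labelled tracer formulated in 0.5–1.0% BSA/saline, injected via tail vein. Tissues harvested at 30 or 120 min, weighed, gamma-counted, decay-corrected. Uptake expressed as % dose kg/g, i.e. tissue CPM × body wt (kg) × 100 / (tissue wt (g) × dose CPM). POCA groups received 30 mg/kg i.p. 2 h before tracer. n = 5–6.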

[2] = tested on: Liver; test: Drug uptake in overnight fasted Sprague-Dawley rat liver at 9 to 11 MBq, iv at 5 mins by microPET analysis; type: ADME, organism-based; settings: in vivo
Summary of the method: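 Female rats fasted overnight, under isoflurane. 18F-labelled tracer (9–11 MBq) given into a tail vein. Dynamic PET acquisition over the upper thorax for 50 min, then a static whole-body scan 55–115 min post-injection. 2–5 rats per tracer.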

[3] = tested on: Lung; test: Drug uptake in overnight fasted Sprague-Dawley rat lung at 0.7 to 1.4 MBq, iv at 120 mins; type: ADME, organism-based; settings: in vivo, 2 h; summary of the method: as §1
[4] = tested on: Heart; test: Biodistribution in overnight fasted Sprague-Dawley rat heart pellet fraction at 0.7 to 1.4 MBq, iv preincubated with POCA for 2 hrs before compound administration measured at 120 mins post treatment by Folch-type extraction method; type: ADME, organism-based; settings: in vivo
Summary of the method: (§2)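 Female Sprague-Dawley rats, fasted overnight, under isoflurane (3.5% induction, 1.5% maintenance). [18F] tracer in 0.5–1.0% BSA/saline was given by tail vein. POCA group: 30 mg/kg i.p. 120 min before tracer. About 0.5 g tissue was homogenized and sonicated in chloroform/methanol (2:1) at 0 °C, then 40% urea and 5% H2SO4 were added and spun 10 min at 1,800 g. Aqueous, organic and pellet fractions were counted as % of total.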

[5] = tested on: Muscle tissue; test: Biodistribution in overnight fasted Sprague-Dawley rat muscle aqueous fraction at 0.7 to 1.4 MBq, iv preincubated with POCA for 2 hrs before compound administration measured at 30 mins post treatment by Folch-type extraction method; type: ADME, organism-based; settings: in vivo, 0.5 h; summary of the method: as §2
[6] = tested on: Blood; test: Drug uptake in overnight fasted Sprague-Dawley rat blood at 0.7 to 1.4 MBq, iv preincubated with POCA for 2 hrs before compound administration measured at 30 mins post treatment; type: ADME, organism-based; settings: in vivo, 0.5 h
Summary of the method: (§3)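 Overnight-fasted female Sprague-Dawley rats under isoflurane received the [18F] tracer in 0.5–1.0% BSA/saline by tail vein. POCA group: 30 mg/kg i.p. 2 h before tracer. Tissues were excised at 30 or 120 min, weighed and gamma-counted with decay correction. Uptake = % dose kg/g, i.e. CPM tissue × body wt (kg) × 100 / (tissue wt (g) × CPM dose). n = 5–6.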

[7] = tested on: Lung; test: Drug uptake in overnight fasted Sprague-Dawley rat lung at 0.7 to 1.4 MBq, iv at 30 mins; type: ADME, organism-based; settings: in vivo, 0.5 h; summary of the method: as §1
[8] = tested on: Kidney; test: Drug uptake in overnight fasted Sprague-Dawley rat kidney at 0.7 to 1.4 MBq, iv at 120 mins; type: ADME, organism-based; settings: in vivo, 2 h; summary of the method: as §1
[9] = tested on: Muscle tissue; test: Drug uptake in overnight fasted Sprague-Dawley rat muscle at 0.7 to 1.4 MBq, iv at 120 mins; type: ADME, organism-based; settings: in vivo, 2 h; summary of the method: as §1
[10] = tested on: Bone; test: Drug uptake in overnight fasted Sprague-Dawley rat bone at 0.7 to 1.4 MBq, iv at 30 mins; type: ADME, organism-based, Bone element; settings: in vivo, 0.5 h; summary of the method: as §3
[11] = tested on: Lung; test: Drug uptake in overnight fasted Sprague-Dawley rat lung at 0.7 to 1.4 MBq, iv preincubated with POCA for 2 hrs before compound administration measured at 30 mins post treatment; type: ADME, organism-based; settings: in vivo, 0.5 h; summary of the method: as §1
[12] = tested on: Muscle tissue; test: Biodistribution in overnight fasted Sprague-Dawley rat muscle pellet fraction at 0.7 to 1.4 MBq, iv at 30 mins by Folch-type extraction method; type: ADME, organism-based; settings: in vivo, 0.5 h; summary of the method: as §2
[13] = tested on: Liver; test: Drug uptake in overnight fasted Sprague-Dawley rat liver at 0.7 to 1.4 MBq, iv at 30 mins; type: ADME, organism-based; settings: in vivo, 0.5 h; summary of the method: as §1
[14] = tested on: Muscle tissue; test: Drug uptake in overnight fasted Sprague-Dawley rat muscle at 0.7 to 1.4 MBq, iv preincubated with POCA for 2 hrs before compound administration measured at 120 mins post treatment; type: ADME, organism-based; settings: in vivo; summary of the method: as §1
[15] = tested on: Liver; test: Biodistribution in overnight fasted Sprague-Dawley rat liver pellet fraction at 0.7 to 1.4 MBq, iv at 120 mins by Folch-type extraction method; type: ADME, organism-based; settings: in vivo, 2 h; summary of the method: as §2
[16] = tested on: Brain; test: Drug uptake in overnight fasted Sprague-Dawley rat brain at 0.7 to 1.4 MBq, iv at 120 mins; type: ADME, organism-based; settings: in vivo, 2 h; summary of the method: as §3
[17] = tested on: Liver; test: Drug uptake in overnight fasted Sprague-Dawley rat liver at 0.7 to 1.4 MBq, iv preincubated with POCA for 2 hrs before compound administration measured at 120 mins post treatment; type: ADME, organism-based; settings: in vivo; summary of the method: as §1
[18] = tested on: Liver; test: Biodistribution in overnight fasted Sprague-Dawley rat liver organic fraction at 0.7 to 1.4 MBq, iv at 120 mins by Folch-type extraction method; type: ADME, organism-based; settings: in vivo, 2 h; summary of the method: as §2
[19] = tested on: Liver; test: Biodistribution in overnight fasted Sprague-Dawley rat liver aqueous fraction at 0.7 to 1.4 MBq, iv preincubated with POCA for 2 hrs before compound administration measured at 120 mins post treatment by Folch-type extraction method; type: ADME, organism-based; settings: in vivo; summary of the method: as §2
[20] = tested on: Kidney; test: Drug uptake in overnight fasted Sprague-Dawley rat kidney at 0.7 to 1.4 MBq, iv preincubated with POCA for 2 hrs before compound administration measured at 120 mins post treatment; type: ADME, organism-based; settings: in vivo; summary of the method: as §1
[21] = tested on: Heart; test: Biodistribution in overnight fasted Sprague-Dawley rat heart aqueous fraction at 0.7 to 1.4 MBq, iv at 120 mins by Folch-type extraction method; type: ADME, organism-based; settings: in vivo, 2 h; summary of the method: as §2
[22] = tested on: Muscle tissue; test: Biodistribution in overnight fasted Sprague-Dawley rat muscle aqueous fraction at 0.7 to 1.4 MBq, iv at 120 mins by Folch-type extraction method; type: ADME, organism-based; settings: in vivo, 2 h; summary of the method: as §2
[23] = tested on: Brain; test: Drug uptake in overnight fasted Sprague-Dawley rat brain at 0.7 to 1.4 MBq, iv preincubated with POCA for 2 hrs before compound administration measured at 30 mins post treatment; type: ADME, organism-based; settings: in vivo, 0.5 h; summary of the method: as §3
[24] = tested on: Heart; test: Biodistribution in overnight fasted Sprague-Dawley rat heart organic fraction at 0.7 to 1.4 MBq, iv at 120 mins by Folch-type extraction method; type: ADME, organism-based; settings: in vivo, 2 h; summary of the method: as §2
[25] = tested on: Liver; test: Biodistribution in overnight fasted Sprague-Dawley rat liver pellet fraction at 0.7 to 1.4 MBq, iv at 30 mins by Folch-type extraction method; type: ADME, organism-based; settings: in vivo, 0.5 h; summary of the method: as §2
[26] = tested on: Liver; test: Biodistribution in overnight fasted Sprague-Dawley rat liver aqueous fraction at 0.7 to 1.4 MBq, iv at 120 mins by Folch-type extraction method; type: ADME, organism-based; settings: in vivo, 2 h; summary of the method: as §2
[27] = tested on: Heart; test: Biodistribution in overnight fasted Sprague-Dawley rat heart pellet fraction at 0.7 to 1.4 MBq, iv at 30 mins by Folch-type extraction method; type: ADME, organism-based; settings: in vivo, 0.5 h; summary of the method: as §2
[28] = tested on: Heart; test: Biodistribution in overnight fasted Sprague-Dawley rat heart aqueous fraction at 0.7 to 1.4 MBq, iv preincubated with POCA for 2 hrs before compound administration measured at 30 mins post treatment by Folch-type extraction method; type: ADME, organism-based; settings: in vivo, 0.5 h; summary of the method: as §2
[29] = tested on: Blood; test: Drug uptake in overnight fasted Sprague-Dawley rat blood at 0.7 to 1.4 MBq, iv preincubated with POCA for 2 hrs before compound administration measured at 120 mins post treatment; type: ADME, organism-based; settings: in vivo; summary of the method: as §3
[30] = tested on: Heart; test: Drug uptake in overnight fasted Sprague-Dawley rat heart at 0.7 to 1.4 MBq, iv at 30 mins; type: ADME, organism-based; settings: in vivo, 0.5 h; summary of the method: as §1
[31] = tested on: Heart; test: Drug uptake in overnight fasted Sprague-Dawley rat heart at 0.7 to 1.4 MBq, iv preincubated with POCA for 2 hrs before compound administration measured at 120 mins post treatment; type: ADME, organism-based; settings: in vivo; summary of the method: as §1

Compound | Drug uptake [1] | Drug uptake [2] | Drug uptake [3] | Drug uptake [4] | Drug uptake [5] | Drug uptake [6] | Drug uptake [7] | Drug uptake [8] | Drug uptake [9] | Drug uptake [10] | Drug uptake [11] | Drug uptake [12] | Drug uptake [13] | Drug uptake [14] | Drug uptake [15] | Drug uptake [16] | Drug uptake [17] | Drug uptake [18] | Drug uptake [19] | Drug uptake [20] | other results
O=C(O)CCCCSCCCCCCCCCCCC[18F] | 0.3441 %IDKg/g | Active | 0.0702 %IDKg/g | 22.48% | 7.7% | 0.051 %IDKg/g | 0.0621 %IDKg/g | 0.1629 %IDKg/g | 0.0263 %IDKg/g | 0.1171 %IDKg/g | 0.1163 %IDKg/g | 38.95% | 1.126 %IDKg/g | 0.0599 %IDKg/g | 54.58% | 0.022 %IDKg/g | 0.419 %IDKg/g | 35.26% | 7.45% | 0.1554 %IDKg/g | Drug uptake [21]: 4.03%; Drug uptake [22]: 18.18%; Drug uptake [23]: 0.0879 %IDKg/g; Drug uptake [24]: 28.56%; Drug uptake [25]: 44.72%; Drug uptake [26]: 10.15%; Drug uptake [27]: 70.16%; Drug uptake [28]: 3.84%; Drug uptake [29]: 0.0271 %IDKg/g; Drug uptake [30]: 0.4413 %IDKg/g; Drug uptake [31]: 0.2288 %IDKg/g
O=C(O)CCSCCCCCCCCCCCCCC[18F] | 0.235 %IDKg/g | Active | 0.0339 %IDKg/g | 21.68% | 25.8% | 0.051 %IDKg/g | 0.0755 %IDKg/g | 0.0726 %IDKg/g | 0.0181 %IDKg/g | 0.2309 %IDKg/g | 0.0998 %IDKg/g | 32.22% | 0.6292 %IDKg/g | 0.0197 %IDKg/g | 36.13% | 0.0143 %IDKg/g | 0.1341 %IDKg/g | 55.69% | 10.23% | 0.0947 %IDKg/g | Drug uptake [21]: 2.39%; Drug uptake [22]: 11.58%; Drug uptake [23]: 0.0385 %IDKg/g; Drug uptake [24]: 26.14%; Drug uptake [25]: 32.97%; Drug uptake [26]: 8.18%; Drug uptake [27]: 78.72%; Drug uptake [28]: 7.73%; Drug uptake [29]: 0.0125 %IDKg/g; Drug uptake [30]: 0.314 %IDKg/g; Drug uptake [31]: 0.1025 %IDKg/g
O=C(O)CCSCCCCCCCCCCCC[18F] | 0.2477 %IDKg/g | Active | 0.0183 %IDKg/g | 24.47% | 25.13% | 0.0633 %IDKg/g | 0.099 %IDKg/g | 0.1014 %IDKg/g | 0.0109 %IDKg/g | 0.235 %IDKg/g | 0.0676 %IDKg/g | 43.18% | 0.899 %IDKg/g | 0.0298 %IDKg/g | 63.27% | 0.0154 %IDKg/g | 0.4433 %IDKg/g | 31.39% | 11.52% | 0.1637 %IDKg/g | Drug uptake [21]: 4.17%; Drug uptake [22]: 16.17%; Drug uptake [23]: 0.04879 %IDKg/g; Drug uptake [24]: 18.88%; Drug uptake [25]: 38.21%; Drug uptake [26]: 5.32%; Drug uptake [27]: 58.8%; Drug uptake [28]: 15.28%; Drug uptake [29]: 0.0392 %IDKg/g; Drug uptake [30]: 0.589 %IDKg/g; Drug uptake [31]: 0.1042 %IDKg/g
O=C(O)CCSCCCC/C=C\CCCCCCCC[18F] | 0.1932 %IDKg/g | Active | 0.0228 %IDKg/g | 29.14% | 24.06% | 0.0606 %IDKg/g | 0.0496 %IDKg/g | 0.1244 %IDKg/g | 0.0171 %IDKg/g | 0.1531 %IDKg/g | 0.0458 %IDKg/g | 59.12% | 1.1847 %IDKg/g | 0.0216 %IDKg/g | 59.56% | 0.0215 %IDKg/g | 0.1666 %IDKg/g | 34.75% | 8.1% | 0.0611 %IDKg/g | Drug uptake [21]: 1.86%; Drug uptake [22]: 9.91%; Drug uptake [23]: 0.0368 %IDKg/g; Drug uptake [24]: 9.34%; Drug uptake [25]: 71.69%; Drug uptake [26]: 5.68%; Drug uptake [27]: 88.67%; Drug uptake [28]: 10.15%; Drug uptake [29]: 0.0141 %IDKg/g; Drug uptake [30]: 0.7028 %IDKg/g; Drug uptake [31]: 0.076 %IDKg/g
